From ChEMBL document CHEMBL5154713, “Illuminating a Dark Kinase: Structure-Guided Design, Synthesis, and Evaluation of a Potent Nek1 Inhibitor and Its Effects on the Embryonic Zebrafish Pronephros” (J Med Chem, 2022) come the findings set out here.

Series [1] has as its target Glycogen synthase kinase-3 beta (Homo sapiens) (UniProt P49841). Put plainly: Inhibition of human GSK3beta (2 to end residues) assessed as residual activity using YRRAAVPPSPSLSRHSSPHQS(p) EDEEE as substrate at 1 uM incubated for 40 mins in presence of [gamma 33P]-ATP by radiometric scintillation counting assay relative to control. The method in brief: (§1)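 Commercial radiometric panel of 50 kinases. Each recombinant human kinase was tested at a single compound concentration of 1 μM. ATP was set within 15 μM of the apparent Km for ATP for each kinase. Residual activity is relative to control and is the mean of two independent experiments.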

The target of series [2] is Ephrin type-B receptor 4 (Homo sapiens) (UniProt P54760). The experiment in a line: Inhibition of recombinant human EphB4 (561 to end residues) assessed as residual activity at 1 uM using poly(Glu, Tyr) 4:1 as substrate at 40 mins in presence of [gamma-33ATP] by scintillation counting based radiometry assay relative to control. In a few lines:
as §1

Series [3] addresses Protein-tyrosine kinase 6 (Homo sapiens) (UniProt Q13882). Put plainly: Inhibition of recombinant full length human BRK assessed as residual activity at 1 uM using poly(Glu, Tyr) 4:1 as substrate incubated for 40 mins in presence of [gamma-33ATP] by scintillation counting based radiometry assay relative to control. The method in brief: as §1
Series [4] has as its target Platelet-derived growth factor receptor beta (Homo sapiens) (UniProt P09619). The experiment in a line: Inhibition of human PDGFRbeta (557 to end residues) assessed as residual activity at 1 uM using poly(Glu, Tyr) 4:1 as substrate measured after 40 mins in presence of [gamma33P]ATP by scintillation counting method relative to control. In a few lines: as §1
Series [5] addresses Casein kinase I isoform gamma-1 (Homo sapiens) (UniProt Q9HCP0). The experiment in a line: Inhibition of recombinant human CK1gamma1 (25 to 355 residues) assessed as residual activity at 1 uM using KRRRALS(p)VASLPGL as substrate measured after 40 mins in presence of [gamma33P]ATP by radiometric scintillation counting method relative to control. In a few lines: as §1
Series [6] has as its target Tyrosine-protein kinase receptor TYRO3 (Homo sapiens) (UniProt Q06418). Put plainly: Inhibition of human RSE (451 to end residues) assessed as residual activity at 1 uM using KVEKIGEGTYGVVYK as substrate measured after 40 mins in presence of [gamma33P]ATP by radiometric scintillation counting method relative to control. In a few lines: as §1
Series [7] deals with Tyrosine-protein kinase ABL1 (Homo sapiens), P00519 [Q252H]. The experiment in a line: Inhibition of human Abl Q252H mutant (27 to end residues) assessed as residual activity at 1 uM using EAIYAAPFAKKK as substrate incubated for 40 mins in presence of [gamma 33P]-ATP by radiometric scintillation counting assay relative to control. The method in brief: as §1
In series [8] the target is Serine/threonine-protein kinase pim-1 (Homo sapiens) (UniProt P11309). Put plainly: Inhibition of human full length recombinant Pim1 assessed as residual activity at 1 uM using KKRNRTLTV as substrate incubated for 40 mins in presence of [gamma 33P]-ATP by radiometric scintillation counting assay relative to control. In a few lines:
as §1

For series [9], the target named is Phosphatidylinositol 4,5-bisphosphate 3-kinase catalytic subunit gamma isoform (Homo sapiens) (UniProt P48736). Put plainly: Inhibition of human full length PI3Kgamma assessed as residual activity at 1 uM using phosphatidylinositol-4, 5-bisphosphate as substrate incubated for 40 mins in presence of ATP by HTRF assay relative to control. Background: Time-resolved FRET reads energy transfer from a long-lived donor to a nearby acceptor.

Another series is filed under the species Homo sapiens. The experiment in a line: Inhibition of recombinant full length human CK2alpha2 assessed as residual activity at 1 uM using RRRDDDSDDD as substrate incubated 40 mins in presence of [gamma-33ATP] by scintillation counting based radiometry assay relative to control. The method in brief:
as §1

The target in series [10] is Epidermal growth factor receptor (Homo sapiens) (UniProt P00533). The experiment in a line: Inhibition of human recombinant EGFR (696 to end residues) assessed as residual activity at 1 uM using poly(Glu, Tyr) 4:1 as substrate incubated for 40 mins in presence of [gamma 33P]-ATP by radiometric scintillation counting assay relative to control. In a few lines:
as §1

Series [11] can be described thus: Toxicity in fluorescence-labelled Zebrafish pronephron assessed as increase in impaired renal clearance at 10 to 20 uM. Set-up: species or system Danio rerio. Conditions: in vivo, dose 10-20 µM. In a few lines:
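Wild-type embryos exposed from 6 hpf to E3/0.2% DMSO controls or 10 and 20 μM compound, in E3 with 75 μM PTU. At 48 h, 100 nM PT-Yellow for 20 min, washed, then returned to compound up to 96 h total. Anesthetized embryos imaged in agarose molds by widefield microscopy, 33 Z-slices. Tubule fluorescence and area quantified from summed deconvolved projections. n = 3–5.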

Serine/threonine-protein kinase pim-1 (Homo sapiens), sequence (P11309 whole entry, looked up): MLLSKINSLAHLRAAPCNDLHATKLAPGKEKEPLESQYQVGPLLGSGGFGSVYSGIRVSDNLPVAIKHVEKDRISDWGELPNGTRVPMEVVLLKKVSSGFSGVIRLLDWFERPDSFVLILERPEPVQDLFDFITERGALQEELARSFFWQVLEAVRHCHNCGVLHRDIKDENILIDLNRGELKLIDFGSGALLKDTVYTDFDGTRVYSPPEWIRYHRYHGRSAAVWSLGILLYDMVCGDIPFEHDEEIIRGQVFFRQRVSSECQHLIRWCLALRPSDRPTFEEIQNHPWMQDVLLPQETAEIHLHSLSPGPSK
Glycogen synthase kinase-3 beta (Homo sapiens), sequence (P49841 whole entry, looked up): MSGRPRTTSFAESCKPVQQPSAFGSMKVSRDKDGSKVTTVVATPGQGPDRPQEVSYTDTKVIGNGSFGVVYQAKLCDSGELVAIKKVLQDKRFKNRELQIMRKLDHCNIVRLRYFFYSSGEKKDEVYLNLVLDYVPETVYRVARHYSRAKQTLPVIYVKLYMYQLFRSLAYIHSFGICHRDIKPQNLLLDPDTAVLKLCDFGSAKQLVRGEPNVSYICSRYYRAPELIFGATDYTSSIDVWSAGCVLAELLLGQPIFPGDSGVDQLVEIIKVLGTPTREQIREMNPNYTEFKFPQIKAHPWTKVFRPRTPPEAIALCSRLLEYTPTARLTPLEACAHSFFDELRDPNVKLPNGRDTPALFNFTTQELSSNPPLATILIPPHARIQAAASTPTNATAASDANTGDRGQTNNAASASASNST
Epidermal growth factor receptor (Homo sapiens), sequence (P00533 whole entry): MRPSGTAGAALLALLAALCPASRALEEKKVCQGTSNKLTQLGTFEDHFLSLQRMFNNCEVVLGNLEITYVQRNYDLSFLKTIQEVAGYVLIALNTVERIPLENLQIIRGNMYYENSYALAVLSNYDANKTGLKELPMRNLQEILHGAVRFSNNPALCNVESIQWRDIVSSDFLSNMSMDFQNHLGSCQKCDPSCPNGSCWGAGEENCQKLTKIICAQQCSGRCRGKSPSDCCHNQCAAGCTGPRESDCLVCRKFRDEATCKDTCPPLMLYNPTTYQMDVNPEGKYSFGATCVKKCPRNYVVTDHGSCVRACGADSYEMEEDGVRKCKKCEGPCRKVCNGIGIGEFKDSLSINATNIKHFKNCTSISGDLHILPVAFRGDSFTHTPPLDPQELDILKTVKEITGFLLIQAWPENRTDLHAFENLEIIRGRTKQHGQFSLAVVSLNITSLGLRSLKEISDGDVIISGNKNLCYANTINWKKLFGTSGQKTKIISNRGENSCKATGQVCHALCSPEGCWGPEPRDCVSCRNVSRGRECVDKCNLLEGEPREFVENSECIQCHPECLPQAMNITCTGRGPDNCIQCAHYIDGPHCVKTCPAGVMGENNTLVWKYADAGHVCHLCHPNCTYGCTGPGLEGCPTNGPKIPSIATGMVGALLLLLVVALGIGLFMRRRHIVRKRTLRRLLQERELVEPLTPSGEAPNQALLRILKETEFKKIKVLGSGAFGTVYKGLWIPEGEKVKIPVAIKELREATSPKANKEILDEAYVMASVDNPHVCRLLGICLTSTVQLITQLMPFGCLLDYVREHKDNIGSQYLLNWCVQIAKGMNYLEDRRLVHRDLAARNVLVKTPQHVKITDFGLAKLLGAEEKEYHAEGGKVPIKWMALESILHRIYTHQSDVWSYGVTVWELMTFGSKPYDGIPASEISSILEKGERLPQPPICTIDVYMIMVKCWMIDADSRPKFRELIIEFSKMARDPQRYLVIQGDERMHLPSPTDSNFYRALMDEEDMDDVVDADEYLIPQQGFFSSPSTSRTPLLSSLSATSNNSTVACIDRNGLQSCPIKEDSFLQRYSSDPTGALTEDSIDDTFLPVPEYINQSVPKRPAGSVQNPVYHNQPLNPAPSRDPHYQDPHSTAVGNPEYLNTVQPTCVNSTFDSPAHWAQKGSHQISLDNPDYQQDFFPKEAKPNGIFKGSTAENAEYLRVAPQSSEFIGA
Casein kinase I isoform gamma-1 (Homo sapiens), sequence (Q9HCP0 whole entry, looked up, the tested form may be a part, canonical isoform): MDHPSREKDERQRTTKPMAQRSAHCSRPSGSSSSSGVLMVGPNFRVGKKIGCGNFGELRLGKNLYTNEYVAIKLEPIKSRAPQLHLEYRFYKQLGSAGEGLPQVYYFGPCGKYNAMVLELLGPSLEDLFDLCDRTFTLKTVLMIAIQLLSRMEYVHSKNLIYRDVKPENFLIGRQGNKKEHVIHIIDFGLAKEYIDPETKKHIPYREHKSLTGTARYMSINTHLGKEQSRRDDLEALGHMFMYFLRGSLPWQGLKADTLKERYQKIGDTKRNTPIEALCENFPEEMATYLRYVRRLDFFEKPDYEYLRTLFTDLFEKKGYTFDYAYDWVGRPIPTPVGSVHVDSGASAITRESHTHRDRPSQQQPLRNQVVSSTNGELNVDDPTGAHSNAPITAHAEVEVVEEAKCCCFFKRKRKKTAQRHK
Platelet-derived growth factor receptor beta (Homo sapiens), sequence (P09619 whole entry, the tested form may be a part, canonical isoform): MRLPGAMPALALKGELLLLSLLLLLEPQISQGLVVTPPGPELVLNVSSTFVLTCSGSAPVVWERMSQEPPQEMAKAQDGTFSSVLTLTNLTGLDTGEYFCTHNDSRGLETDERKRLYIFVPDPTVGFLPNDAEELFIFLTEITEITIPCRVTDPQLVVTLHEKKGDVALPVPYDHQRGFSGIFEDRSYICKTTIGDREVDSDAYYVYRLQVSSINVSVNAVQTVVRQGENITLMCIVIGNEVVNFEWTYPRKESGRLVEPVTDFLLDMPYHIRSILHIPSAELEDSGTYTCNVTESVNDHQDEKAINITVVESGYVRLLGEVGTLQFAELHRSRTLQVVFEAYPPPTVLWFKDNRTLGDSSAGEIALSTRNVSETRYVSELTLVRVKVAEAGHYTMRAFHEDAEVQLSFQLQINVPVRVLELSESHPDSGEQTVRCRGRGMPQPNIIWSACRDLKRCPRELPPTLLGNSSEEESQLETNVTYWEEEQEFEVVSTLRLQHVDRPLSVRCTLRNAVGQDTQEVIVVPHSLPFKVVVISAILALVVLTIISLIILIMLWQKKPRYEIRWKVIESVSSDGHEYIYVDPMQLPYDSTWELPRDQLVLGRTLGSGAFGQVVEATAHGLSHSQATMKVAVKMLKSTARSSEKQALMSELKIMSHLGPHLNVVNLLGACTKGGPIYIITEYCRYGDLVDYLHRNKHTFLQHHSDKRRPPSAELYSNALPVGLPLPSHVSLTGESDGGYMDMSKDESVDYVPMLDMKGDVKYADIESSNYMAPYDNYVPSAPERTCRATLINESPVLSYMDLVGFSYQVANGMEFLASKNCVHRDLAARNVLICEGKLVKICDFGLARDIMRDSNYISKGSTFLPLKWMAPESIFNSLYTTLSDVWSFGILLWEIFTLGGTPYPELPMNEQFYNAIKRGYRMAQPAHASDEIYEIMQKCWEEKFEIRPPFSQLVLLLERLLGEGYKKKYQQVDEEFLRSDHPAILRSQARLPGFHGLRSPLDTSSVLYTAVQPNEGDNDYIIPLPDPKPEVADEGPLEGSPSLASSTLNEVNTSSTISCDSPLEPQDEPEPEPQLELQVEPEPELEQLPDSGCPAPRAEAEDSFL
Tyrosine-protein kinase receptor TYRO3 (Homo sapiens), sequence (Q06418 whole entry): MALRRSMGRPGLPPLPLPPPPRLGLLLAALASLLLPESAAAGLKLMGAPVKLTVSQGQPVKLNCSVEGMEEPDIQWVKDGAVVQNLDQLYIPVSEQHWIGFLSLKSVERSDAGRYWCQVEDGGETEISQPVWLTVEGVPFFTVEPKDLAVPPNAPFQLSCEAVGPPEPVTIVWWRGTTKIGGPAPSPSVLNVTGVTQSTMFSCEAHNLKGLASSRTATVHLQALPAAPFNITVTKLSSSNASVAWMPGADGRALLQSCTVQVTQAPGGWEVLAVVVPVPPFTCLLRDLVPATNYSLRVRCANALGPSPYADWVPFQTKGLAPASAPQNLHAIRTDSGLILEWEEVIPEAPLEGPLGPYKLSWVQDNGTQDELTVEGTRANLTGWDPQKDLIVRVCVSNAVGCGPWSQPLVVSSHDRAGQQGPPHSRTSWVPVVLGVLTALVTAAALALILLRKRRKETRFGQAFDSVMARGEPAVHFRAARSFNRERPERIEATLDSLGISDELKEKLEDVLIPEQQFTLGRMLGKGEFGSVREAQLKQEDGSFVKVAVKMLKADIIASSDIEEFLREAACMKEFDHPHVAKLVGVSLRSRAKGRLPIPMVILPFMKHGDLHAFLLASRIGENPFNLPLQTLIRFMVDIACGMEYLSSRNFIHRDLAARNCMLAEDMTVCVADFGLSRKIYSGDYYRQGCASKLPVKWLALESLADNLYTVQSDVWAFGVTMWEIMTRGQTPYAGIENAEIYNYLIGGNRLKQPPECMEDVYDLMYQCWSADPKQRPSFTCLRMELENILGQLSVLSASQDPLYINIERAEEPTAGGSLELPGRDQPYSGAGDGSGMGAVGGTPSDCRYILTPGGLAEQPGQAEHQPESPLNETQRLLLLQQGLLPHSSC
Protein-tyrosine kinase 6 (Homo sapiens), sequence (Q13882 whole entry, looked up): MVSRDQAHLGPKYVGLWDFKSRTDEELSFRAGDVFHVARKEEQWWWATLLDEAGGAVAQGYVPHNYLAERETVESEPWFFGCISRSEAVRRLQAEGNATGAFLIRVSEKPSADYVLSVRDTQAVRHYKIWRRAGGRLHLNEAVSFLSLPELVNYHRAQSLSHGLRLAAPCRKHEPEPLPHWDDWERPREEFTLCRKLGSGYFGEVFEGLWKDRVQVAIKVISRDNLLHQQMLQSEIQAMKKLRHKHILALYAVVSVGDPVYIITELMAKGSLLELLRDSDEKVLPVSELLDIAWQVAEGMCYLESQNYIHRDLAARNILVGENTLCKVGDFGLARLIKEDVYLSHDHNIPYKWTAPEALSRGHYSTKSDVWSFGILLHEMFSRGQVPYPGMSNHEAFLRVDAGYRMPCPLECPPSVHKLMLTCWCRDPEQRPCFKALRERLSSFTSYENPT

Consider `O=S(=O)(N[C@@H](CO)Cc1c[nH]c2ccccc12)c1ccc(-c2ccnc3[nH]ccc23)cc1`, for which the Activity in series [1], in series [2], in [3], in [4], in series [5] and in series [6] was over 75% throughout. For the same compound, the Activity in [7] was over 75%; in [8], over 75%; in [9], over 75%; in the series listed under Homo sapiens, over 75%; in series [10] it was over 75%; in series [11], “Toxic”.
